ChEMBL document CHEMBL5038583, “Highly Potent and Selective Butyrylcholinesterase Inhibitors for Cognitive Improvement and Neuroprotection” (J Med Chem, 2021)
Activity calls are given as the source filed them. The rule behind the calls is not given here.

Assays:
SH-SY5Y [1] = test: Cytotoxicity against human SH-SY5Y cells assessed as reduction in cell viability incubated for 24 hrs by MTT assay; format: functional, cell-based
Summary of the method: (§1)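 Cells seeded at 1 × 10⁴/well in DMEM with 10% FBS and left overnight, then given compound (DMSO stock diluted in DMEM) for 24 h at 37 °C. MTT added for 4 h, formazan dissolved in DMSO, absorbance read at 492 nm. Viability taken as OD treated/OD DMEM × 100%; IC50 from three independent experiments, mean SD.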

PC-12 [2] = test: Cytotoxicity against rat PC-12 cells assessed as reduction in cell viability incubated for 24 hrs by MTT assay; format: functional, cell-based; conditions: PC-12, 24 h; summary of the method: as §1
BV-2 [3] = test: Cytotoxicity against mouse BV-2 cells assessed as survival rate at 100 uM incubated for 24 hrs by MTT assay; format: functional; summary of the method: as §1
HepG2 [4] = test: Cytotoxicity against human HepG2 cells assessed as reduction in cell viability incubated for 24 hrs by MTT assay; format: functional, cell-based; conditions: HepG2, 24 h; summary of the method: as §1
L02 = test: Cytotoxicity against human L02 cells assessed as survival rate at 100 uM incubated for 24 hrs by MTT assay; format: functional; summary of the method: as §1
Cholinesterase [5] = target: Cholinesterase (Equus caballus, UniProt P81908); test: Inhibition of equine serum BChE using butyrylthiocholine iodide as substrate preincubated for 5 mins followed by substrate addition and measured after 2 mins by DTNB-reagent based Ellman's method
Cholinesterase (Equus caballus, UniProt P81908), sequence (P81908 whole entry): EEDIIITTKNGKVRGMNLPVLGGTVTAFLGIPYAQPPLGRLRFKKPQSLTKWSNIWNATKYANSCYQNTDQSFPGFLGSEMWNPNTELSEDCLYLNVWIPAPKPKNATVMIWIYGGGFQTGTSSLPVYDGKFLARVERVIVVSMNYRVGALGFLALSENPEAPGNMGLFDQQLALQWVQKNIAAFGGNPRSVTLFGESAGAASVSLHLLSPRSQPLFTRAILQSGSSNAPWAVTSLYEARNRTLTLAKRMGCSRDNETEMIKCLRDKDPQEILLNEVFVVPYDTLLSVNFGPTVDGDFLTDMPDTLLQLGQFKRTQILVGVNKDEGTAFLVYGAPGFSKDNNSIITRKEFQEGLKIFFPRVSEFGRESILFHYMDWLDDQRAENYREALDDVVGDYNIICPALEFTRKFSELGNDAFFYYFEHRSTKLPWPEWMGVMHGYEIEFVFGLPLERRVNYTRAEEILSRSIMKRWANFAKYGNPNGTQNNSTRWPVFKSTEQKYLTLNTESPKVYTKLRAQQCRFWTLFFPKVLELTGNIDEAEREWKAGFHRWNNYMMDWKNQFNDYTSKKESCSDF

Cholinesterase [6] = target: Cholinesterase (Homo sapiens, UniProt P06276); test: Inhibition of human serum BChE using butyrylthiocholine iodide as substrate preincubated for 20 mins followed by substrate addition and measured after 2 mins by DTNB-reagent based Ellman's method
Cholinesterase (Homo sapiens, UniProt P06276), sequence (P06276 whole entry): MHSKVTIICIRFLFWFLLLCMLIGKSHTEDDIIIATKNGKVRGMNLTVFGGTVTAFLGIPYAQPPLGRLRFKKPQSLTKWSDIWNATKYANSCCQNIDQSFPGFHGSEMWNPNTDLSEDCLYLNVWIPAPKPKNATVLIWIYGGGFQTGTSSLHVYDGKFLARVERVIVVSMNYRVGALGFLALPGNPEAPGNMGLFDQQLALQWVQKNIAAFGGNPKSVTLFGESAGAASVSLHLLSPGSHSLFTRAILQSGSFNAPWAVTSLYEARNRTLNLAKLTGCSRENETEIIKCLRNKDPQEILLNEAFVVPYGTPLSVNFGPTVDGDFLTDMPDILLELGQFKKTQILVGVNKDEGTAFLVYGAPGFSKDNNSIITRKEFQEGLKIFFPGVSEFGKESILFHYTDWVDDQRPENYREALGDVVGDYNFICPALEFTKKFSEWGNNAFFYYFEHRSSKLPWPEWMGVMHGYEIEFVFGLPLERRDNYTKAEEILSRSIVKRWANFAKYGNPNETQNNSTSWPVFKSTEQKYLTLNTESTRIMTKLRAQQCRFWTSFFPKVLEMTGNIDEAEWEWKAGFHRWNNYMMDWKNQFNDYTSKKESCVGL
Summary of the method: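 hBChE at 0.015 units/mL with DTNB in phosphate buffer pH 8.0, preincubated 20 min at room temperature with at least six concentrations (10⁻⁴−10⁻⁹). Butyrylthiocholine iodide (0.075 M solution) added; A412 read after 2 min at 25 °C. IC50 from % activity vs log concentration; triplicates in at least three runs.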

SH-SY5Y [7] = test: Cytotoxicity against human SH-SY5Y cells assessed as survival rate at 2.5 uM incubated for 24 hrs by MTT assay; format: functional; summary of the method: as §1
PC-12 [8] = test: Cytotoxicity against rat PC-12 cells assessed as survival rate at 2.5 uM incubated for 24 hrs by MTT assay; format: functional; summary of the method: as §1
SH-SY5Y [9] = test: Neuroprotective activity against glutamate-induced cytotoxicity in human SH-SY5Y cells at 10 uM pretreated for 2 hrs followed by glutamate stimulation and measured after 24 hrs by MTT assay; format: functional, cell-based; conditions: time 26.0 hrs
Summary of the method: (§2)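 SH-SY5Y cells seeded at 5000 per well and grown 24 h. Pretreated 2 h with compound (2.5 or 10 μM, diluted in DMEM from 10⁻¹ M DMSO stock), then H₂O₂ 200 μM, glutamate 20 mM or aggregated Aβ1-42 15 μM for 24 h. MTT added for 4 h, formazan dissolved in DMSO, absorbance read at 492 nm. Viability relative to untreated control; mean ± SEM, n = 3.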

[10] = Hepatotoxicity in ICR mouse assessed as change in aspartate aminotransferase activity at 1 g/kg, ig administered daily for 14 days measured upto 36 hrs post-administration; format: toxicity; conditions: in vivo, po, 1000 mg/kg, 336 h, time 14 day
Summary of the method: (§3)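 Heparinized serum from ICR mice taken at 8, 22 and 36 h after oral compound or saline control; AST and ALT activities measured.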

SH-SY5Y [11] = test: Neuroprotective activity against H2O2-induced cytotoxicity in human SH-SY5Y cells pretreated for 2 hrs followed by H2O2 stimulation and measured after 24 hrs by MTT assay; format: functional, cell-based; conditions: dose 2.5-10 µM, time 26.0 hrs; summary of the method: as §2
SH-SY5Y [12] = test: Cytotoxicity against human SH-SY5Y cells assessed as survival rate at 100 uM incubated for 24 hrs by MTT assay; format: functional; summary of the method: as §1
PC-12 [13] = test: Cytotoxicity against rat PC-12 cells assessed as survival rate at 10 uM incubated for 24 hrs by MTT assay; format: functional; summary of the method: as §1
HepG2 [14] = test: Cytotoxicity against human HepG2 cells assessed as survival rate at 100 uM incubated for 24 hrs by MTT assay; format: functional; summary of the method: as §1
[15] = Acute toxicity in ICR mouse assessed as animal death at […]; conditions: in vivo, po, 1000 mg/kg, 336 h
[16] = Acute toxicity in ICR mouse assessed as abnormal behaviour at 1 g/kg, ig administered […]; conditions: in vivo, po, 1000 mg/kg
Summary of the method: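 Single dose of 1 g/kg given intragastrically on day 1 to overnight-fasted mice (15−18 g), suspended in 5% DMSO, 40% PEG 400, 55% saline. Male and female groups (n = 9), with vehicle controls. Death, daily behaviour and body mass followed over the next 2 weeks.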

[17] = Hepatotoxicity in ICR mouse assessed as change in alanine aminotransferase activity at 1 g/kg, ig administered daily for 14 days measured upto 36 hrs post-administration; format: toxicity; conditions: in vivo, po, 1000 mg/kg, 336 h, time 14 day; summary of the method: as §3
[18] = Hepatotoxicity in ICR mouse assessed as morphological changes in liver at 1 g/kg, ig administered daily for 14 days analysed after 22 hrs post-administration by hematoxylin and eosin staining based analysis; format: toxicity, tissue-based; conditions: in vivo, po, 1000 mg/kg, 336 h, time 14 day
Summary of the method: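 Liver from male mice taken 22 h after compound or vehicle; hematoxylin−eosin staining, viewed at ×100.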

[19] = Effective permeability of the compound in pH 7.4 PBS/EtOH (70:30) at 100 ug/ml incubated for 18 hrs by PAMPA-BBB assay; format: ADME; conditions: dose 100 µg/ml, read-out: Peff
Summary of the method: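 PAMPA-BBB with porcine brain lipid in dodecane (20 mg/mL) on PVDF filter. Donor holds compound at 100 μg/mL final (from 5 mg/mL DMSO stock) in PBS pH 7.4/EtOH 70:30; acceptor holds the same buffer. Incubated 18 h at 25 °C; donor and acceptor concentrations by UV at five wavelengths. Four wells, at least three runs, nine permeability standards; mean ± SD.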

SH-SY5Y [20] = test: Neuroprotective activity against amyloid beta (1 to 42)-induced cytotoxicity in human SH-SY5Y cells at 2.5 uM pretreated for 2 hrs followed by amyloid beta (1 to 42) stimulation and measured after 24 hrs by MTT assay; format: functional, cell-based; conditions: time 26.0 hrs; summary of the method: as §2
SH-SY5Y [21] = test: Neuroprotective activity against amyloid beta (1 to 42)-induced cytotoxicity in human SH-SY5Y cells at 10 uM pretreated for 2 hrs followed by amyloid beta (1 to 42) stimulation and measured after 24 hrs by MTT assay; format: functional, cell-based; conditions: time 26.0 hrs; summary of the method: as §2
BV-2 [22] = test: Anti-inflammatory activity against mouse BV-2 cells assessed as blocked of LPS-induced increased ROS production by measuring green fluorescence preincubated for 1 hr by DCFH-DA staining based fluorescence microscopy; format: functional, cell-based
Summary of the method: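 BV2 cells seeded at 1 × 10⁴ per well and grown 24 h at 37 °C. Compounds at various concentrations for 1 h, then LPS 2.5 μg/mL for 24 h. Washed in PBS, loaded with DCFH-DA 5 μM (final) for 30 min, washed three times. Intracellular ROS taken as green fluorescence intensity by inverted fluorescence microscopy, exposure fixed at 10.2 ms.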

Mus musculus [23] = test: Antialzheimer activity in ICR mouse assessed as reduction in scopolamine-induced cognitive impairment at 30 mg/kg, ig administered for 10 consecutive days by Morris water maze test; format: functional, organism-based; conditions: time 10.0 day
Summary of the method: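 Male ICR mice (8−10 weeks, 18−20 g), n = 8 per group. Compound at 15 or 30 mg/kg intragastric in DMSO/saline (10:90), given 30 min before scopolamine 3 mg/kg i.p., for 10 consecutive days; tacrine 15 mg/kg as reference. Morris water maze: 5 days of training, probe trial on day 6 with platform removed. Escape latency and trajectory recorded; mean ± SD.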

Mus musculus [24] = test: Anti-alzheimer activity in amyloid beta(1 to 42)-induced ICR mouse model of cognitive impairment assessed as reduction in escape latency time at 15 mg/kg, ig administered at days 2 to 14 by Morris water maze test; format: functional
Summary of the method: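 Mouse model by icv oligomerized Aβ1-42 (10 μg/mouse, aggregated 24 h at 37 °C in saline) on day 1; 15 mg/kg ig on days 2−14, n = 8. Morris water maze training on days 9−13, probe trial day 14, escape latency and track recorded. Mean SD.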

Mus musculus [25] = test: Anti-alzheimer activity in amyloid beta(1 to 42)-induced ICR mouse model of cognitive impairment assessed as simplification of trajectories at 15 mg/kg, ig administered at days 2 to 14 by Morris water maze test; format: functional, organism-based
Summary of the method: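 ICR mice, n = 8 per group. Aggregated Aβ1-42 (5 mM DMSO stock incubated 24 h at 37 °C in saline at 2 mg/mL) given 10 μg per mouse icv on day 1; saline icv for sham. Compound 15 mg/kg intragastric on days 2−14; donepezil reference. Morris water maze training days 9−13, probe trial day 14; tracks recorded; mean ± SD.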

Mus musculus [26] = test: Anti-alzheimer activity in amyloid beta(1 to 42)-induced ICR mouse model of cognitive impairment assessed as enhanced alternation performance by measuring total number of arm entries at 15 mg/kg, ig administered at days 2 to 14 and measured on day 15 by Y-maze test; format: functional
Summary of the method: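 Oligomerized Aβ1-42 (10 μg per mouse, icv) given on day 1; saline icv for sham. Dosing 15 mg/kg ig on days 2−14 (donepezil as positive control), n = 8. Spontaneous alternation read on day 15 in a three-arm grey PVC Y maze, arms at 120°. Mean SD.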

[27] = Toxicity in ICR mouse assessed as increase in body weight administered for 14 days and measured daily; conditions: in vivo, 15 mg/kg, 336 h
[28] = Metabolic stability in human liver microsomes assessed as half life at 1 uM measured upto 45 mins in presence of NADPH by LC/MS/MS analysis; format: ADME, Microsome
Summary of the method: (§4)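 Human liver microsomes 0.5 mg/mL, compound 1 μM final, NADPH 2 mM, at 37 °C. Reactions stopped at 0, 5, 15, 30 and 45 min with acetonitrile containing imipramine internal standard. LC/MS/MS quantitation relative to 0 min; initial rates used for t1/2 and intrinsic clearance; ketanserin as assay control. Mean of two independent experiments.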

[29] = Metabolic stability in human liver microsomes assessed as intrinsic clearance at 1 uM measured upto 45 mins in presence of NADPH by LC/MS/MS analysis; format: ADME, Microsome; conditions: read-out: CLH; summary of the method: as §4

## Cc1ccc2cc(NC(=O)Cn3c(-c4nonc4N)nc4ccccc43)ccc2n1
SH-SY5Y [1]
  IC50: 35.1 µM
PC-12 [2]
  IC50: 91.5 µM
BV-2 [3]
  Activity: 59.79%
HepG2 [4]
  IC50: 17.3 µM
L02
  Activity: 61.49%

## Nc1nonc1-c1nc2ccccc2n1CC(=O)Nc1cccc2ccccc12
Cholinesterase [5]
  IC50: 0.044 µM
Cholinesterase [6]
  IC50: 0.022 µM
SH-SY5Y [7]
  Activity: 40.84%
PC-12 [8]
  Activity: 44.44%
BV-2 [3]
  Activity: 82.9%
HepG2 [4]
  IC50: 5.05 µM
L02
  Activity: 73.52%

## Nc1nonc1-c1nc2ccccc2n1CC(=O)Nc1cccc([N+](=O)[O-])c1
SH-SY5Y [9]
  Activity: Active
[10]
  Activity: Non-Toxic
SH-SY5Y [11]
  Activity: Dose-Dependent Effect
Cholinesterase [5]
  IC50: 0.031 µM
Cholinesterase [6]
  IC50: 0.025 µM
SH-SY5Y [12]
  Activity: 82.67%
PC-12 [13]
  Activity: 58.34%
BV-2 [3]
  Activity: 94.23%
HepG2 [14]
  Activity: 75.46%
L02
  Activity: 87.01%
[15]
  Activity: Non-Toxic
[16]
  Activity: Non-Toxic
[17]
  Activity: Non-Toxic
[18]
  Activity: Non-Toxic
[19]
  Papp at 18 h, 100 ug/ml: 12.4 ×10⁻⁶ cm/s
SH-SY5Y [20]
  Activity: Active
SH-SY5Y [21]
  Activity: Active
BV-2 [22]
  Activity: Active
Mus musculus [23]
  Activity: Active
Mus musculus [24]
  Activity: Active
Mus musculus [25]
  Activity: Active
Mus musculus [26]
  Activity: 68.67%
[27]
  Activity: Toxic
[28]
  half-life at 1 µM: 47.5 min
[29]
  CLint scaled at 1 µM: 36.6 mL/min/kg
